Measurements taken from ChEMBL document CHEMBL4706563, “Triphenylethylene analogues: Design, synthesis and evaluation of antitumor activity and topoisomerase inhibitors” (Eur J Med Chem, 2020).
Calls of active or inactive are those of the source. No cut-off for these calls is given here.

Tests used:
Type in all cases: functional
HOP-62 = experiment: Antiproliferative activity against human HOP-62 cells assessed as growth inhibition at 10 uM relative to control; conditions: read-out: GI
How it was run: (§1)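 Single-dose screen run by the US National Cancer Institute across its 60-human tumour cell line panel. Each compound was tested at one concentration. Percent growth inhibition was recorded for each cell line.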

NCI-H522 = experiment: Antiproliferative activity against human NCI-H522 cells assessed as growth inhibition at 10 uM relative to control; conditions: read-out: GI; how it was run: as §1
NCI-H460 = experiment: Antiproliferative activity against human NCI-H460 cells assessed as growth inhibition at 10 uM relative to control; conditions: read-out: GI; how it was run: as §1
[1] = Antiproliferative activity against human colon cancer cells; conditions: Colon cancer cell line
[2] = Antiproliferative activity against human renal cancer cells; conditions: Renal cancer cell line
Leukemia cell = experiment: Antiproliferative activity against human leukemia cells
UACC-62 = experiment: Antiproliferative activity against human UACC-62 cells assessed as growth inhibition at 10 uM relative to control; conditions: read-out: GI
How it was run: (§2)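 NCI 60 human tumour cell line panel screen. Compounds tested at a single dose and growth inhibition (%) determined for each line.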

SNB-75 = experiment: Antiproliferative activity against human SNB-75 cells assessed as growth inhibition at 10 uM relative to control; conditions: read-out: GI; how it was run: as §2
EKVX = experiment: Antiproliferative activity against human EKVX cells assessed as growth inhibition at 10 uM relative to control; conditions: read-out: GI; how it was run: as §1
LOX IMVI = experiment: Antiproliferative activity against human LOX IMVI cells assessed as growth inhibition at 10 uM relative to control; conditions: read-out: GI; how it was run: as §1
BT-549 = experiment: Antiproliferative activity against human BT-549 cells assessed as growth inhibition at 10 uM relative to control; how it was run: as §1
OVCAR-3 = experiment: Antiproliferative activity against human OVCAR-3 cells assessed as growth inhibition at 10 uM relative to control; conditions: read-out: GI; how it was run: as §1
SK-MEL-5 = experiment: Antiproliferative activity against human SK-MEL-5 cells assessed as growth inhibition at 10 uM relative to control; conditions: read-out: GI; how it was run: as §2
CAKI-1 = experiment: Antiproliferative activity against human CAKI-1 cells assessed as growth inhibition at 10 uM relative to control; conditions: read-out: GI; how it was run: as §1
Hs-578T = experiment: Antiproliferative activity against human Hs-578T cells assessed as growth inhibition at 10 uM relative to control; conditions: read-out: GI; how it was run: as §1
DU-145 = experiment: Antiproliferative activity against human DU-145 cells assessed as growth inhibition at 10 uM relative to control; conditions: read-out: GI; how it was run: as §1
MCF7 = experiment: Antiproliferative activity against human MCF7 cells assessed as growth inhibition at 10 uM relative to control; conditions: read-out: GI; how it was run: as §1
M14 = experiment: Antiproliferative activity against human M14 cells assessed as growth inhibition at 10 uM relative to control; conditions: read-out: GI; how it was run: as §1
NCI-H23 = experiment: Antiproliferative activity against human NCI-H23 cells assessed as growth inhibition at 10 uM relative to control; conditions: read-out: GI; how it was run: as §1
PC-3 = experiment: Antiproliferative activity against human PC-3 cells assessed as growth inhibition at 10 uM relative to control; conditions: read-out: GI; how it was run: as §1
786-0 = experiment: Antiproliferative activity against human 786-0 cells assessed as growth inhibition at 10 uM relative to control; conditions: read-out: GI; how it was run: as §1
SF-295 = experiment: Antiproliferative activity against human SF-295 cells assessed as growth inhibition at 10 uM relative to control; conditions: read-out: GI; how it was run: as §1
HCT-15 = experiment: Antiproliferative activity against human HCT-15 cells assessed as growth inhibition at 10 uM relative to control; conditions: read-out: GI; how it was run: as §1
NCI-H322M = experiment: Antiproliferative activity against human NCI-H322M cells assessed as growth inhibition at 10 uM relative to control; conditions: read-out: GI; how it was run: as §1
MDA-MB-468 = experiment: Antiproliferative activity against human MDA-MB-468 cells assessed as growth inhibition at 10 uM relative to control; conditions: read-out: GI; how it was run: as §1
MDA-MB-231 = experiment: Antiproliferative activity against human MDA-MB-231 cells assessed as growth inhibition at 10 uM relative to control; conditions: read-out: GI; how it was run: as §1
SK-MEL-2 = experiment: Antiproliferative activity against human SK-MEL-2 cells assessed as growth inhibition at 10 uM relative to control; conditions: read-out: GI; how it was run: as §1
IGROV-1 = experiment: Antiproliferative activity against human IGROV-1 cells assessed as growth inhibition at 10 uM relative to control; conditions: read-out: GI; how it was run: as §1
U-251 = experiment: Antiproliferative activity against human U251 cells assessed as growth inhibition at 10 uM relative to control; conditions: read-out: GI; how it was run: as §2
[3] = Antiproliferative activity against human Non-small cell lung cancer cells; conditions: Non-small cell lung cancer cell line
COLO 205 = experiment: Antiproliferative activity against human COLO 205 cells assessed as growth inhibition at 10 uM relative to control; conditions: read-out: GI; how it was run: as §1
HCC 2998 = experiment: Antiproliferative activity against human HCC 2998 cells assessed as growth inhibition at 10 uM relative to control; conditions: read-out: GI; how it was run: as §1
[4] = Antiproliferative activity against human breast cancer cells; conditions: Breast cancer cell line
SK-OV-3 = experiment: Antiproliferative activity against human SK-OV-3 cells assessed as growth inhibition at 10 uM relative to control; conditions: read-out: GI; how it was run: as §2
NCI/ADR-RES = experiment: Antiproliferative activity against human NCI/ADR-RES cells assessed as growth inhibition at 10 uM relative to control; conditions: read-out: GI; how it was run: as §1
HL-60(TB) = experiment: Antiproliferative activity against human HL-60(TB) cells assessed as growth inhibition at 10 uM relative to control; conditions: read-out: GI
TK-10 = experiment: Antiproliferative activity against human TK-10 cells assessed as growth inhibition at 10 uM relative to control; conditions: read-out: GI; how it was run: as §2
OVCAR-8 = experiment: Antiproliferative activity against human OVCAR-8 cells assessed as growth inhibition at 10 uM relative to control; conditions: read-out: GI; how it was run: as §1
HCT-116 = experiment: Antiproliferative activity against human HCT-116 cells assessed as growth inhibition at 10 uM relative to control; how it was run: as §1
HOP-92 = experiment: Antiproliferative activity against human HOP-92 cells assessed as growth inhibition at 10 uM relative to control; conditions: read-out: GI; how it was run: as §1
[5] = Antiproliferative activity against human CNS cancer cells; conditions: CNS cell
ACHN = experiment: Antiproliferative activity against human ACHN cells assessed as growth inhibition at 10 uM relative to control; conditions: read-out: GI; how it was run: as §1
SW-620 = experiment: Antiproliferative activity against human SW-620 cells assessed as growth inhibition at 10 uM relative to control; conditions: read-out: GI; how it was run: as §2
UACC-257 = experiment: Antiproliferative activity against human UACC-257 cells assessed as growth inhibition at 10 uM relative to control; conditions: read-out: GI; how it was run: as §2
SF-539 = experiment: Antiproliferative activity against human SF-539 cells assessed as growth inhibition at 10 uM relative to control; conditions: read-out: GI; how it was run: as §1
[6] = Antiproliferative activity against human prostate cancer cells; conditions: Prostate tumor cell line
A549 = experiment: Antiproliferative activity against human A549 cells assessed as growth inhibition at 10 uM relative to control; conditions: read-out: GI; how it was run: as §1
[7] = read-out: LC50 (the source's name)

`C/C(=C(/c1ccccc1)c1ccc(OCC(O)CNCCN2CCOCC2)cc1)c1ccccc1` (stereo unspecified) gave an inhibition of growth at 10 µM (HOP-62) of 25.1%, an inhibition of growth at 10 µM (NCI-H522) of 55.5% and an inhibition of growth at 10 µM (NCI-H460) of 82.4%. The GI50 [1] was 2.06 µM, the LC50 [1] was 13.8 µM and the TGI [1] was 5.51 µM. For the same compound, the GI50 [2] was 2.4 µM, the TGI [2] was 7.75 µM and the CC50 [2, 7] was 22 µM. It also gave a GI50 (Leukemia cell) of 2.19 µM, an LC50 (concentration killing 50% of cells) (Leukemia cell) of 23.9 µM and a TGI (Leukemia cell) of 5.8 µM. It also gave an inhibition of growth at 10 µM (UACC-62) of 37.3%, an inhibition of growth at 10 µM (SNB-75) of 34.2% and an inhibition of growth at 10 µM (EKVX) of 17.2%. The inhibition of growth at 10 µM (LOX IMVI) was 81.3%, the “growth inhibition (GI)” value (BT-549) was “inactive” and the inhibition of growth at 10 µM (OVCAR-3) was 22.1%. For the same compound, the inhibition of growth at 10 µM (SK-MEL-5) was 71%, the inhibition of growth at 10 µM (CAKI-1) was 32.1% and the inhibition of growth at 10 µM (Hs-578T) was 29.5%. It also gave an inhibition of growth at 10 µM (DU-145) of 32.2%, an inhibition of growth at 10 µM (MCF7) of 55.4% and an inhibition of growth at 10 µM (M14) of 7.31%. The inhibition of growth at 10 µM (NCI-H23) was 16.8%, the inhibition of growth at 10 µM (PC-3) was 34.5% and the inhibition of growth at 10 µM (786-0) was 2.44%. The inhibition of growth at 10 µM (SF-295) was 28.8%, the inhibition of growth at 10 µM (HCT-15) was 95.5% and the inhibition of growth at 10 µM (NCI-H322M) was 27.3%. It also gave an inhibition of growth at 10 µM (MDA-MB-468) of 46.9%, an inhibition of growth at 10 µM (MDA-MB-231) of 70.6% and an inhibition of growth at 10 µM (SK-MEL-2) of 5.09%. The inhibition of growth at 10 µM (IGROV-1) was 36.6%, the inhibition of growth at 10 µM (U-251) was 67.4% and the GI50 [3] was 4.19 µM. For the same compound, the TGI [3] was 12.2 µM, the CC50 [3, 7] was 36.3 µM and the inhibition of growth at 10 µM (COLO 205) was -64.5%. For the same compound, the inhibition of growth at 10 µM (HCC 2998) was -59.6%, the GI50 [4] was 3.69 µM and the TGI [4] was 9.08 µM. For the same compound, the CC50 [4, 7] was 29.1 µM, the inhibition of growth at 10 µM (SK-OV-3) was 4.57% and the inhibition of growth at 10 µM (NCI/ADR-RES) was 19.8%. The inhibition of growth at 10 µM (HL-60(TB)) was 71%, the inhibition of growth at 10 µM (TK-10) was 26.5% and the inhibition of growth at 10 µM (OVCAR-8) was 21.8%. For the same compound, the “growth inhibition (GI)” value (HCT-116) was “inactive”, the inhibition of growth at 10 µM (HOP-92) was 40.9% and the GI50 [5] was 2.81 µM. It also gave a TGI [5] of 9.9 µM, a CC50 [5, 7] of 25.2 µM and an inhibition of growth at 10 µM (ACHN) of 18.6%. For the same compound, the inhibition of growth at 10 µM (SW-620) was 51%, the inhibition of growth at 10 µM (UACC-257) was -27.5% and the inhibition of growth at 10 µM (SF-539) was 27.2%. It also gave a GI50 [6] of 3.57 µM, a TGI [6] of 13 µM and a CC50 [6, 7] of 38.5 µM. For the same compound, the inhibition of growth at 10 µM (A549) was 29.2%.
